Test results reported in ChEMBL document CHEMBL4038331 (J Med Chem, 2017).
Activity calls are given as the source filed them. The calls are words filed in the database; no cut-off is given here.

Legend:
[1] = Antioxidant activity assessed as DPPH radical scavenging activity measured every minute for 45 mins; format: functional
How it was run: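 DPPH• ethanolic solution diluted to absorbance 0.72 ± 0.02 at 515 nm. Ethanolic test solutions (50–500 μM) were added in triplicate and read at 515 nm. Inhibition was taken against an ethanol blank (100% radical), and IC50 was read from dose–response curves.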

[2] = Antioxidant activity assessed as ABTS radical scavenging activity measured each minute for 15 mins by spectrophotometric analysis; format: functional
How it was run: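 ABTS•+ generated from 7 mM ABTS plus potassium persulfate, held 16 h dark at room temperature, then diluted in ethanol to absorbance 0.72 ± 0.02. Ethanolic test solutions (10–500 μM) were added to radical solution in triplicate. Inhibition was taken against an ethanol blank (100% radical), and IC50 was read from dose–response curves.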

[3] = Antioxidant activity assessed as GO radical scavenging activity measured for 30 mins in absence of light; format: functional
How it was run: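 Ethanolic GO• (5 mM stock) diluted to absorbance 1.00 ± 0.02 at 428 nm. Test solutions (5–75 μM in ethanol) were added in triplicate and read at 428 nm at room temperature. Inhibition was taken against an ethanol blank (100% radical).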

[4] = Redox potential of compound in Ag/AgCl-NaCl containing phosphate buffer at 0.1 mM at pH 7.4 by cyclic voltammetric analysis
How it was run: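 Voltammetry used a glassy carbon working electrode, Pt counter and Ag/AgCl reference. Compound was at 0.1 mM final (10 mM ethanolic stock) in pH 7.4 potassium phosphate electrolyte.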

[5] = Lipophilicity of compound in Ag/AgCl-NaCl containing PET membrane assessed as tranfer potential at pH 7; format: physicochemical
How it was run: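 Transfer across a liquid–liquid interface on a microporous PET membrane, with 1,6-dichlorohexane organic phase containing BTPPATPBCl. A gelled 2 mM BTPPACl + 2 mM NaCl reference was used, with 10 mM Tris-HCl pH 7.0 aqueous electrolyte.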

Liver [6] = experiment: Drug uptake in rat liver intra-mitochondria at 1 uM in presence of succinate/valinomycin by TPP+-based electrode assay; format: ADME, tissue-based
How it was run: (§1)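 TPP+-selective electrode with rat liver mitochondria (0.5 mg/mL) in 120 mM KCl, 10 mM HEPES pH 7.2, 1 mM EGTA at 37 °C with rotenone 1.5 μM. Five 1 μM additions calibrated the electrode, then succinate 10 mM was added, then valinomycin 0.2 μg/mL. The accumulation ratio assumed a matrix volume of ~0.5 μL/mg with a binding correction.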

Liver [7] = experiment: Drug uptake in rat liver extra-mitochondria at 1 uM in presence of succinate/valinomycin by TPP+-based electrode assay; format: ADME, tissue-based; how it was run: as §1
Liver [8] = experiment: Ratio of drug level in rat liver intra-mitochondria to extra-mitochondria at 1 uM in presence of succinate/valinomycin by TPP+-based electrode assay; format: ADME, tissue-based; how it was run: as §1
Liver [9] = experiment: Induction of basal oxygen consumption under nonphosphorylative conditions in rat liver mitochondria after 5 mins in presence of glutamate/malate; format: functional
How it was run: (§2)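 Glutamate/malate (10/5 mM) or succinate (5 mM) was the substrate, with compound 2.5–10 μM for 5 min (state 2). ADP was added (125 nmol glutamate/malate; 75 nmol succinate), then oligomycin 2 μg/mL, then FCCP 1 μM. RCR and ADP/O were calculated. Seven experiments.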

Liver [10] = experiment: Induction of ADP-stimulated respiration in rat liver mitochondria after 5 mins in presence of succinate; format: functional; how it was run: as §2
Liver [11] = experiment: Induction of membrane hyperpolarization in rat liver mitochondria assessed as change in repolarization potential at 2.5 uM; format: functional
How it was run: (§3)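 Safranine (5 μM) fluorescence (ex 495/em 586 nm) at 25 °C. Rat liver mitochondria (0.5 mg/2 mL) were in 200 mM sucrose, 1 mM KH2PO4, 10 mM Tris pH 7.4, 10 μM EGTA with glutamate/malate or succinate, after 5 min with 2.5–10 μM. ADP 25 nmol depolarised, then FCCP 1 μM was added. A valinomycin calibration in K+-free medium was used, five experiments.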

[12] = Induction of mPTP in energized rat liver mitochondria at 2.5 to 10 uM after 5 mins in presence of succinate by spectrophotometric analysis
Rattus norvegicus [13] = organism: Rattus norvegicus; experiment: Inhibition of mPTP in energized rat liver mitochondria at 2.5 to 10 uM after 5 mins in presence of succinate by spectrophotometric analysis
Liver [14] = experiment: Induction of basal respiration in rat liver mitochondria measured 5 mins after ADP phosphorylation in presence of glutamate/malate; format: functional; how it was run: as §2
Liver [15] = experiment: Increase in oligomycin-inhibited respiration in rat liver mitochondria after 5 mins in presence of glutamate/malate; format: functional; how it was run: as §2
Liver [16] = experiment: Increase in oligomycin-inhibited respiration in rat liver mitochondria after 5 mins in presence of succinate; format: functional; how it was run: as §2
Liver [17] = experiment: Induction of basal respiration in rat liver mitochondria measured 5 mins after ADP phosphorylation in presence of succinate; format: functional; how it was run: as §2
Liver [18] = experiment: Induction of basal oxygen consumption under nonphosphorylative conditions in rat liver mitochondria after 5 mins in presence of succinate; format: functional; how it was run: as §2
Liver [19] = experiment: Induction of ADP-stimulated respiration in rat liver mitochondria after 5 mins in presence of glutamate/malate; format: functional; how it was run: as §2
Liver [20] = experiment: Decrease in oxidative phosphorylation efficiency in rat liver mitochondria assessed as reduction in coupling between ATP systhesis and oxygen consumption after 5 mins in presence of glutamate/malate; format: functional; how it was run: as §2
Liver [21] = experiment: Decrease in oxidative phosphorylation efficiency in rat liver mitochondria assessed as reduction in coupling between ATP systhesis and oxygen consumption after 5 mins in presence of succinate; format: functional; how it was run: as §2
Liver [22] = experiment: Decrease in oxidative phosphorylation efficiency in rat liver mitochondria assessed as reduction in respiratory control ratio after 5 mins in presence of glutamate/malate; format: functional; how it was run: as §2
[23] = Iron chelating activity in ammonium acetate buffer assessed as inhibition of [Fe(ferrozine)3]2+ formation at 100 uM at pH 6.7 measured after 10 mins by spectrophotometric analysis
How it was run: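 Ferrozine assay in ammonium acetate buffer pH 6.7. Compound (100 μM) plus ammonium iron(II) sulfate (20 μM) for 10 min, read at 562 nm. Ferrozine was added, incubated 10 min at 37 °C, and re-read at 562 nm. The first reading was subtracted, with a DMSO blank and EDTA = 100%. Three experiments.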

Liver [24] = experiment: Antioxidant activity in rat liver mitochondria assessed as inhibition of ADP/FeSO4-induced lipid peroxidation at 5 uM preincubated for 5 mins followed by ADP/FeSO4 addition; format: functional
How it was run: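 Rat liver mitochondria (2 mg) in 100 mM KCl, 10 mM Tris-HCl pH 7.6, with glutamate/malate (5/2.5 mM) at 37 °C. After 5 min with compound (5 μM), peroxidation was started with ADP/0.1 mM FeSO4. The lag phase of O2 consumption was measured by Clark electrode and expressed as % of control. Six experiments.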

Liver [25] = experiment: Antioxidant activity in rat liver mitochondria assessed as inhibition of FeSO4/H2O2-induced lipid peroxidation at 5 uM preincubated for 5 mins followed by FeSO4/H2O2 addition for 15 mins by TBARS-based fluorescence assay; format: functional
How it was run: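 Rat liver mitochondria (2 mg protein/mL) in 100 mM KCl, 10 mM Tris-HCl pH 7.6 with glutamate/malate at 37 °C. After 5 min with compound (5 μM), 100 μM FeSO4/500 μM H2O2/5 mM ascorbate was added for 15 min. Butylated hydroxytoluene, perchloric acid and thiobarbituric acid were added, then heated 15 min at 100 °C. Read-out as % of control, three experiments.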

Liver [26] = experiment: Inhibition of ADP-induced membrane depolarization in succinate energized rat liver mitochondria at 10 uM preincubated for 5 mins followed by ADP addition measured by safranine-based spectrofluorometric analysis; format: functional, tissue-based; how it was run: as §3
Rattus norvegicus [27] = organism: Rattus norvegicus; experiment: Inhibition of mPTP in energized rat liver mitochondria at 10 uM after 5 mins in presence of succinate by spectrophotometric analysis
How it was run: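 Ca2+ (15–50 μM, titrated daily) added to trigger mPTP, with cyclosporin A as control. Swelling followed as light scattering at 540 nm with stirring at 37 °C. Reported as Δabsorbance; mean ± SEM, n=3.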

SMILES	IC50 [1] [µM]	IC50 [2] [µM]	IC50 [3] [µM]	Activity [4] [V]	Activity [5] [V]	Drug uptake (Liver [6]) [mM]	Drug uptake (Liver [7]) [µM]	Ratio (Liver [8])	Activity (Liver [9])	Activity (Liver [10])	Activity [12]	Activity (Liver [14])	Activity (Liver [15])	Activity (Liver [16])	Activity (Liver [17])	Activity (Liver [18])	Activity (Liver [19])	Activity (Liver [20])	Activity (Liver [21])	Activity (Liver [22])	further results
CS(=O)(=O)[O-].O=C(/C=C/c1ccc(O)c(O)c1)NCCCCCCCC[P+](c1ccccc1)(c1ccccc1)c1ccccc1	28	27.9	2.8	0.17	0.345	5.7	1.2	5100	Dose-dependent effect	Dose-dependent effect	Non-Toxic	Dose-dependent effect	Dose-dependent effect	Dose-dependent effect	Dose-dependent effect	Dose-dependent effect	Dose-dependent effect	Dose-dependent effect	Dose-dependent effect	Dose-dependent effect	Activity (Liver [11]): 10 mV; inhibition (Rattus norvegicus [13]): Active
O=C(O)CN(CCN(CC(=O)O)CC(=O)O)CC(=O)O	–	–	–	–	–	–	–	–	–	–	–	–	–	–	–	–	–	–	–	–	inhibition [23]: Active
O=C(O)/C=C/c1ccc(O)c(O)c1 [CAFFEIC ACID]	18.1	17.9	3.4	0.168	–	–	–	–	–	–	–	–	–	–	–	–	–	–	–	–	–
CS(=O)(=O)[O-].O=C(/C=C/c1cc(O)c(O)c(O)c1)NCCCCCCCC[P+](c1ccccc1)(c1ccccc1)c1ccccc1	14.7	8.7	2.3	0.046	0.423	4.5	1	3900	Dose-dependent effect	Dose-dependent effect	Non-Toxic	Dose-dependent effect	Dose-dependent effect	Dose-dependent effect	Dose-dependent effect	Dose-dependent effect	Dose-dependent effect	Dose-dependent effect	Dose-dependent effect	Dose-dependent effect	inhibition (Liver [24]): Active; Activity (Liver [11]): 25 mV; inhibition (Rattus norvegicus [13]): Active
CS(=O)(=O)[O-].O=C(/C=C/c1ccc(O)c(O)c1)NCCCCCC[P+](c1ccccc1)(c1ccccc1)c1ccccc1	29.5	30.5	4.1	0.164	0.396	2.5	1.8	2500	Dose-dependent effect	Dose-dependent effect	–	Dose-dependent effect	Dose-dependent effect	Dose-dependent effect	Dose-dependent effect	Dose-dependent effect	Dose-dependent effect	Dose-dependent effect	Dose-dependent effect	Dose-dependent effect	inhibition [23]: Active; inhibition (Liver [25]): Active
CS(=O)(=O)[O-].O=C(/C=C/c1cc(O)c(O)c(O)c1)NCCCCCCCCCC[P+](c1ccccc1)(c1ccccc1)c1ccccc1	13.7	7.5	2.5	0.057	0.377	5	1.4	3500	Dose-dependent effect	Dose-dependent effect	Non-Toxic	Dose-dependent effect	Dose-dependent effect	Dose-dependent effect	Dose-dependent effect	Dose-dependent effect	Dose-dependent effect	Dose-dependent effect	Dose-dependent effect	Dose-dependent effect	inhibition (Liver [24]): Active; inhibition (Liver [25]): Active; Activity (Liver [11]): 25 mV; inhibition (Liver [26]): Active; inhibition (Rattus norvegicus [13]): Active
CS(=O)(=O)[O-].O=C(/C=C/c1ccc(O)c(O)c1)NCC[P+](c1ccccc1)(c1ccccc1)c1ccccc1	35.4	33.3	4.5	0.166	0.572	1.5	3.7	600	–	Dose-dependent effect	–	Dose-dependent effect	Dose-dependent effect	Dose-dependent effect	Dose-dependent effect	Dose-dependent effect	Dose-dependent effect	Dose-dependent effect	Dose-dependent effect	Dose-dependent effect	inhibition (Liver [24]): Active
COC1=C(OC)C(=O)C(CCCCCCCCCC[P+](c2ccccc2)(c2ccccc2)c2ccccc2)=C(C)C1=O.CS(=O)(=O)[O-] [MITOQUINONE MESYLATE]	–	–	–	–	–	–	–	–	–	–	Non-Toxic	–	–	–	–	–	–	–	–	–	inhibition [23]: inactive; inhibition (Rattus norvegicus [27]): inactive
